Active and inactive are the calls of the source. No cut-off for these calls is given here.
What was measured:
CYP1A1 [1] = target: T1, CYP1A1 (Homo sapiens, UniProt P35869); assay: Agonist activity at AhR in human HepG2 cells assessed as induction of CYP1A1 activity at 0.13 nM using 7-ethoxyresorufin as substrate after 24 hrs by ethoxyresorufin-O-deethylase assay relative to DMSO; assay type: cell-based; details: probe 7-ethoxyresorufin, read-out: FC
T1 sequence (P35869 whole entry): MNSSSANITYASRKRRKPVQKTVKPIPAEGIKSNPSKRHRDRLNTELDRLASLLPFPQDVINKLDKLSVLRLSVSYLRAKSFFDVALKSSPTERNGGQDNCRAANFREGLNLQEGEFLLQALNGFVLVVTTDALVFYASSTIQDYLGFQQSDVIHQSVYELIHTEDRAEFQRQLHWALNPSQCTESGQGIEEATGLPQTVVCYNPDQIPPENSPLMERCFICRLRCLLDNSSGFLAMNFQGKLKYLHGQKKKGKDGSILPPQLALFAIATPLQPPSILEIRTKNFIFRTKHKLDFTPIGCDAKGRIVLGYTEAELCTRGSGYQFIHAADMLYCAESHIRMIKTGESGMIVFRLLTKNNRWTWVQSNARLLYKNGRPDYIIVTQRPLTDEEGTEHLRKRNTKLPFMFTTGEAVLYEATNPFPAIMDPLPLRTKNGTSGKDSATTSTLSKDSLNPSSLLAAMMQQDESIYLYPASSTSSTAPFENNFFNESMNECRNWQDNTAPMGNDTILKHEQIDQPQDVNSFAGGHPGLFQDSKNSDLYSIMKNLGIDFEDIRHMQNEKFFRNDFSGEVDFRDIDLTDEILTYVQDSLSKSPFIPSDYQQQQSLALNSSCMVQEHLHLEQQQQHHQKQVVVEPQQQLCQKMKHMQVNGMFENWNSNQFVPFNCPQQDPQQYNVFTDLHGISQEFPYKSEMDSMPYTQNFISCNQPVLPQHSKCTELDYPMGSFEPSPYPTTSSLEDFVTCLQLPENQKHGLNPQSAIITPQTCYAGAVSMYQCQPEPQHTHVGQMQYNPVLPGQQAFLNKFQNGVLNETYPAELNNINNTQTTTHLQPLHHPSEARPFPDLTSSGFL
How it was run: (§1)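 EROD read-out of CYP1A1 activity in HepG cells treated for 24 h with compound or vehicle (DMSO) at 0.13 nM, 3.2 nM and 80 nM. Activity is reported as fold induction over the DMSO-treated cells.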

CYP1A1 [2] = target: T1, CYP1A1; assay: Agonist activity at AhR in human HepG2 cells assessed as induction of CYP1A1 activity at 80 nM using 7-ethoxyresorufin as substrate after 24 hrs by ethoxyresorufin-O-deethylase assay relative to DMSO; assay type: cell-based; details: probe 7-ethoxyresorufin, read-out: FC; how it was run: as §1
CYP1A1 [3] = target: T1, CYP1A1; assay: Agonist activity at AhR in human HepG2 cells assessed as induction of CYP1A1 activity at 3.2 nM using 7-ethoxyresorufin as substrate after 24 hrs by ethoxyresorufin-O-deethylase assay relative to DMSO; assay type: cell-based; details: probe 7-ethoxyresorufin, read-out: FC; how it was run: as §1
[4] = target: T2, Aryl hydrocarbon receptor (Homo sapiens, UniProt P35869); assay: Agonist activity at AhR in human HepG2 cells assessed as increase in CYP1A1 protein expression at 300 nM after 24 hrs by Western blot analysis; assay type: cell-based; details: hepg2, 24 h, 0.3 µM
T2 sequence (P35869 whole entry): T1 sequence (P35869 whole entry)
How it was run: (§2)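 HepG2 cells were exposed to a dose series for 24 h. CYP1A1 protein levels were then assessed by Western blotting.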

[5] = target: T2, Aryl hydrocarbon receptor; assay: Agonist activity at AhR in human HepG2 cells assessed as induction of CYP1A1 expression after 24 hrs by ethoxyresorufin-O-deethylase assay; assay type: cell-based; details: for Activity: human, hepg2, 24 h
How it was run: (§3)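 Full dose-response in the EROD assay. HepG2 cells were treated for 24 h across a concentration series, with FICZ as the reference agonist. CYP1A1 induction was read out and EC50 values were derived from the curves.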

CYP1A1 [6] = target: T1, CYP1A1; assay: Agonist activity at AhR in human HepG2 cells assessed as induction of CYP1A1 activity at 0.13 nM using 7-ethoxyresorufin as substrate after 24 hrs by ethoxyresorufin-O-deethylase assay relative to 3-phenylbenzo[f]chromen-1-one; assay type: cell-based; details: probe 7-ethoxyresorufin, read-out: FC
CYP1A1 [7] = target: T1, CYP1A1; assay: Agonist activity at AhR in human HepG2 cells assessed as induction of CYP1A1 activity at 3.2 nM using 7-ethoxyresorufin as substrate after 24 hrs by ethoxyresorufin-O-deethylase assay relative to 3-phenylbenzo[f]chromen-1-one; assay type: cell-based; details: probe 7-ethoxyresorufin, read-out: FC
[8] = target: T2, Aryl hydrocarbon receptor; assay: Agonist activity at AhR in human HepG2 cells assessed as induction of CYP1A1 expression at <30 pM after 24 hrs by ethoxyresorufin-O-deethylase assay; assay type: cell-based; details: hepg2, 24 h; how it was run: as §3
[9] = target: T2, Aryl hydrocarbon receptor; assay: Potency index, ratio of FICZ EC50 to test compound EC50 for agonist activity at AhR in human HepG2 cells assessed as increase in CYP1A1 expression after 24 hrs by ethoxyresorufin-O-deethylase assay; assay type: cell-based; details: hepg2, 24 h
[10] = target: T2, Aryl hydrocarbon receptor; assay: Agonist activity at AhR in human HepG2 cells assessed as increase in CYP1A1 protein expression at 3 to 10 nM after 24 hrs by Western blot analysis; assay type: cell-based; details: hepg2, 24 h; how it was run: as §2
HepG2 = assay: Effect on AhR mRNA expression in human HepG2 cells assessed as 100 nM after 6 hrs by q-RT-PCR analysis; assay type: functional, cell-based
How it was run: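 HepG2 cells were treated at 100 nM for 6 h. AhR and CYP1A1 mRNA levels were then quantified by qRT-PCR, normalized to GAPDH.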

[11] = target: T2, Aryl hydrocarbon receptor; assay: Agonist activity at AhR in human HepG2 cells assessed as increase in CYP1A1 protein expression after 24 hrs by Western blot analysis; assay type: cell-based; details: hepg2, 24 h; how it was run: as §2

Row | Structure (SMILES) | fold induction at 24 h, 0.00013 µM (CYP1A1 [1]) | fold induction at 24 h, 0.08 µM (CYP1A1 [2]) | fold induction at 24 h, 0.0032 µM (CYP1A1 [3]) | other results
1 | CCCn1c2ccccc2c2c(C=O)c3c(cc21)c1ccccc1n3C | 1.3 | 8.9 | 1.9 | –
2 | CCCn1c2ccccc2c2cc3[nH]c4ccccc4c3c(CO)c21 | 0.4 | 3.4 | 0.5 | –
3 | Cn1c2ccccc2c2cc3c(c(C=O)c21)c1ccccc1n3Cc1ccccc1 | 1 | 27.5 | 4.2 | –
4 | O=c1cc(-c2ccccc2)oc2ccc3ccccc3c12 [BETA-NAPHTHOFLAVONE] | 0.8 | 11.2 | 1.1 | Activity [4]: Active
5 | O=Cc1c2[nH]c3ccccc3c2cc2[nH]c3ccccc3c12 | – | – | – | Activity [5]: Dose-dependent effect
6 | OCc1c2c(cc3c4ccccc4n(CC4CC4)c13)[nH]c1ccccc12 | 0.3 | 2.6 | 0.5 | –
7 | OCc1c2c(cc3c4ccccc4n(Cc4ccccc4)c13)[nH]c1ccccc12 | 0.4 | 3.6 | 0.7 | –
8 | Cn1c2ccccc2c2cc3[nH]c4ccccc4c3c(CO)c21 | 5.3 | 62.6 | 26.7 | –
9 | OCc1c2[nH]c3ccccc3c2cc2[nH]c3ccccc3c12 | 3.8 | 59.2 | 13.4 | fold induction at 24 h, 0.00013 µM (CYP1A1 [6]): 5; fold induction at 24 h, 0.0032 µM (CYP1A1 [7]): 12
10 | Cn1c2ccccc2c2cc3[nH]c4ccccc4c3c(C=O)c21 | 27.3 | 82.4 | 88.9 | Activity [8]: Active; Ratio EC50 [9]: 8; Activity [10]: Active; EC50 [5]: 0.26 nM; Activity [5]: Dose-dependent effect; Activity (HepG2): inactive; Activity [11]: Dose-dependent effect
11 | Cn1c2ccccc2c2c(C=O)c3c(cc21)c1ccccc1n3C | 1.6 | 39.4 | 3.4 | –
12 | CCn1c2ccccc2c2c(C=O)c3c(cc21)c1ccccc1n3C | 1.4 | 25.1 | 4.5 | –
13 | CCn1c2ccccc2c2cc3[nH]c4ccccc4c3c(CO)c21 | 1.4 | 31.8 | 3.5 | –

— ChEMBL document CHEMBL4616611, “Synthesis and biological evaluation of FICZ analogues as agonists of aryl hydrocarbon receptor” (Bioorg Med Chem Lett, 2020)
